Key:
[1] = target: Phosphatidylinositol 4,5-bisphosphate 3-kinase catalytic subunit gamma isoform (Homo sapiens, UniProt P48736); assay: Inhibition of human PI3Kgamma expressed in baculovirus infected Sf21 insect cells by ADP-Glo assay
[2] = Metabolic stability in rat liver microsomes assessed as compound remaining […] measured upto 60 mins by LC-MS/MS analysis; assay type: ADME, Microsome; conditions: read-out: Stability
[3] = Metabolic stability in rat liver microsomes assessed as compound remaining […] measured upto 60 mins in presence of NADPH by LC-MS/MS analysis; assay type: ADME, Microsome; conditions: read-out: Stability
[4] = Metabolic stability in rat liver microsomes assessed as half life […] measured upto 60 mins in presence of NADPH by LC-MS/MS analysis; assay type: ADME, Microsome
[5] = Toxicity in BALB/c mouse xenografted with human U-87 MG cells assessed as drug tolerance at 40 mg/kg/day, ip for 16 days; assay type: organism-based; conditions: in vivo, 384 h, time 16 day
How it was run: (§1)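 U87-MG xenograft mice treated once tumours averaged ~100 mm³. Dosing was 40 mg/kg/day intraperitoneally, once daily for 16 days. Tumour volume and body weight of each mouse were recorded on days 1, 4, 8, 11, 15 and 17.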

[6] = Toxicity in BALB/c mouse xenografted with human U-87 MG cells assessed as body weight loss at 40 mg/kg/day, ip for 16 days; assay type: organism-based; conditions: in vivo, 384 h, time 16 day; how it was run: as §1
[7] = target: T1, Phosphatidylinositol 4,5-bisphosphate 3-kinase catalytic subunit delta isoform (Homo sapiens, UniProt O00329); assay: Inhibition of N-terminal 6xHis-tagged recombinant full-length human PI3Kdelta expressed in baculovirus infected Sf21 insect cells by ADP-Glo assay
T1 sequence (O00329 whole entry): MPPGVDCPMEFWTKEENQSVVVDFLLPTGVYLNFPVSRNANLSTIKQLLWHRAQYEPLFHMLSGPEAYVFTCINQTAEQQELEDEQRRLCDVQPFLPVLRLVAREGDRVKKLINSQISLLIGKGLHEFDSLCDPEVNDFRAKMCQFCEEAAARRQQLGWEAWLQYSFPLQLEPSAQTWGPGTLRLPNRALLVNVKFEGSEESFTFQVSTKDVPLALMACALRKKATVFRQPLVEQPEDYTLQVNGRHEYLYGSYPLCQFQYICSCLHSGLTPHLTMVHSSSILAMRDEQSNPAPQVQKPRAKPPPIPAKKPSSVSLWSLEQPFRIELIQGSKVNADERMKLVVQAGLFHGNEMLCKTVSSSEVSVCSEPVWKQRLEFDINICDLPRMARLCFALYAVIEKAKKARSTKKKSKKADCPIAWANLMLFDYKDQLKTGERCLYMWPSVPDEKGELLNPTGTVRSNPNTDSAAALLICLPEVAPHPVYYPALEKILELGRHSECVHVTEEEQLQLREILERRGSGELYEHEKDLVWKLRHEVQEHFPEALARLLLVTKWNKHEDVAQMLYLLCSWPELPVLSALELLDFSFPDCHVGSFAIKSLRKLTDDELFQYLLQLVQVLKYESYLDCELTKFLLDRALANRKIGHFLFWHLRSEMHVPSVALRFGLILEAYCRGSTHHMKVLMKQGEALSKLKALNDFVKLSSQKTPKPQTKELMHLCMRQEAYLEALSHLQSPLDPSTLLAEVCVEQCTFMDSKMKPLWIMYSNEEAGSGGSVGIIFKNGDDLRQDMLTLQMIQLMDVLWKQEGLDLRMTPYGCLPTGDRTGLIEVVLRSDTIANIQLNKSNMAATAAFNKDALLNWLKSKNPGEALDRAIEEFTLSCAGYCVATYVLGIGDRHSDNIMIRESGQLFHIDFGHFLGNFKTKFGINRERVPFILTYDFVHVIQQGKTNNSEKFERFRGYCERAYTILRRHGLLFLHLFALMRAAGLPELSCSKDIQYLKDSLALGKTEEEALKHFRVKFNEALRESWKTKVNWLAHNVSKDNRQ

[8] = Metabolic stability in rat liver microsomes assessed as intrinsic clearance […] measured upto 60 mins in presence of NADPH by LC-MS/MS analysis; assay type: ADME, Microsome; conditions: read-out: CLH
U-87 MG [9] = assay: Antitumor activity against human U-87 MG cells xenografted in BALB/c mouse assessed as tumor growth inhibition at 40 mg/kg/day, ip for 16 days relative to control; assay type: functional, U-87MG ATCC; conditions: 384 h, time 16 day, read-out: TGI
How it was run: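 U87-MG xenografts in mice; dosing began once mean tumor volume reached about 100 mm³. Given 40 mg/kg/day intraperitoneally, once daily for 16 days.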

[10] = target: Phosphatidylinositol 4,5-bisphosphate 3-kinase catalytic subunit beta isoform (Homo sapiens, UniProt P42338); assay: Inhibition of N-terminal 6xHis-tagged recombinant, full length human PI3Kbeta by ADP-Glo assay
Chain of Phosphatidylinositol 4,5-bisphosphate 3-kinase catalytic subunit beta isoform (P42338 whole entry, canonical isoform): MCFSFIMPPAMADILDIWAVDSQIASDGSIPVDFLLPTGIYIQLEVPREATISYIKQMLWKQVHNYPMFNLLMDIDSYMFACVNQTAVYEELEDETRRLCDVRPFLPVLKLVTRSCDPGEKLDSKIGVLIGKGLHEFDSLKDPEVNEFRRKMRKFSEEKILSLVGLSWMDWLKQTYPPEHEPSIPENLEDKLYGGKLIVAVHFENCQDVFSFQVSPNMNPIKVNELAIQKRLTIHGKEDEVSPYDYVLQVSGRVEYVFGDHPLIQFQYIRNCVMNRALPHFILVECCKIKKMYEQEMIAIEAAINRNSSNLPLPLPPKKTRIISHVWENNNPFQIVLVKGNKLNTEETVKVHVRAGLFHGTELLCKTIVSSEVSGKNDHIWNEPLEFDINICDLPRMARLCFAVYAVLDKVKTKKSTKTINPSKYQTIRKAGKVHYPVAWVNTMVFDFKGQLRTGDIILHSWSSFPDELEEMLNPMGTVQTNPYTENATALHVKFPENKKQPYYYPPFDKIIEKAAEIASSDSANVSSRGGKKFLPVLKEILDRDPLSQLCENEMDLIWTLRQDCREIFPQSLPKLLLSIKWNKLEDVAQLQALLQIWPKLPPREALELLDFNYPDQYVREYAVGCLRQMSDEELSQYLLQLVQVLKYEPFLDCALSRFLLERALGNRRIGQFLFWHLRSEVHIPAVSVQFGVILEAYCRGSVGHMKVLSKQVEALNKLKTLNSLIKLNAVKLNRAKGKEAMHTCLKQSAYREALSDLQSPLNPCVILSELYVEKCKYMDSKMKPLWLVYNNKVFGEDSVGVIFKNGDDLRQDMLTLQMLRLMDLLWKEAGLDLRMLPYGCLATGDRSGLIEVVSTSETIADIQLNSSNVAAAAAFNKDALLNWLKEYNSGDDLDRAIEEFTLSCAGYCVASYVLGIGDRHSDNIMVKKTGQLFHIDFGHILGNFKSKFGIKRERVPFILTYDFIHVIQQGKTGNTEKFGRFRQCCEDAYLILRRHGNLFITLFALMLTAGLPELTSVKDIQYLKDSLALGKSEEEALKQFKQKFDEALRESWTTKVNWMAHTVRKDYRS

[11] = Toxicity in BALB/c mouse xenografted with human U-87 MG cells assessed as animal mortality at 40 mg/kg/day, ip for 16 days; assay type: organism-based; conditions: in vivo, 384 h, time 16 day; how it was run: as §1
[12] = target: Phosphatidylinositol 4,5-bisphosphate 3-kinase catalytic subunit alpha isoform (Homo sapiens, UniProt P42336); assay: Inhibition of N-terminal GST-fused full-length human PI3Kalpha (1 to 1068 residues) expressed in baculovirus expression system using PIP2 as substrate incubated for 1 hr in presence of ATP by ADP-Glo assay
Chain of Phosphatidylinositol 4,5-bisphosphate 3-kinase catalytic subunit alpha isoform (P42336 whole entry, the tested form may be a part, canonical isoform): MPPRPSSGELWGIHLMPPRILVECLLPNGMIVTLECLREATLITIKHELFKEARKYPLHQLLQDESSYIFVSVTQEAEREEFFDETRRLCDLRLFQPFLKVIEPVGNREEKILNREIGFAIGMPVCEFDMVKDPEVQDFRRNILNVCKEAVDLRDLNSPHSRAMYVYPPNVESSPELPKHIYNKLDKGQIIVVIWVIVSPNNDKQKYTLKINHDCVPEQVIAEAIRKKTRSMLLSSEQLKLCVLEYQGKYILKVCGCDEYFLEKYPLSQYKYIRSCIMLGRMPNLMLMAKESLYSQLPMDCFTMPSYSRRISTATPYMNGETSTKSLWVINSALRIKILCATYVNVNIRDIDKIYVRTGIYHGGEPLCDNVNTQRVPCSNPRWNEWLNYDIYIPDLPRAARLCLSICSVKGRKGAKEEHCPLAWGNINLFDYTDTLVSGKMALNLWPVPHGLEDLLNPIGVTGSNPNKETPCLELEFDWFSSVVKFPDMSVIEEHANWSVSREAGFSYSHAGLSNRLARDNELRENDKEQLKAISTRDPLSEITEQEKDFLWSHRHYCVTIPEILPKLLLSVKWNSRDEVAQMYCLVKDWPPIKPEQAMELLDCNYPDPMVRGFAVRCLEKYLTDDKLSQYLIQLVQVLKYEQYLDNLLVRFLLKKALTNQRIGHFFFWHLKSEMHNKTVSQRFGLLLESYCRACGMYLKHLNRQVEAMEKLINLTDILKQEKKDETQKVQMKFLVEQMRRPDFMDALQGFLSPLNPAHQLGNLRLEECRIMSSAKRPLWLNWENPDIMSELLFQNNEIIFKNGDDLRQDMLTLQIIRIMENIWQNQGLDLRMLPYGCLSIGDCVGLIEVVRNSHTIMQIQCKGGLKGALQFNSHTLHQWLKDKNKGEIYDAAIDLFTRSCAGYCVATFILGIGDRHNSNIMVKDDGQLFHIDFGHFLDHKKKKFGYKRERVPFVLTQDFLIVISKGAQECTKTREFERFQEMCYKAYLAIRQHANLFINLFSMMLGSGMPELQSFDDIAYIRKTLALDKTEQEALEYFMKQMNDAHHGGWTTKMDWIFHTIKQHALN

HCT-116 = assay: Antiproliferative activity against human HCT-116 cells assessed as inhibition of cell proliferation incubated for 96 hrs by MTT assay; assay type: functional, cell-based; conditions: HCT-116, 96 h
U-87 MG [13] = assay: Antiproliferative activity against human U-87 MG cells assessed as inhibition of cell proliferation incubated for 96 hrs by MTT assay; assay type: functional, cell-based, U-87MG ATCC
[14] = Metabolic stability in rat liver assessed as intrinsic clearance […] measured upto 60 mins in presence of NADPH by LC-MS/MS analysis; assay type: ADME; conditions: read-out: CLH

Chain of Phosphatidylinositol 4,5-bisphosphate 3-kinase catalytic subunit gamma isoform (P48736 whole entry, canonical isoform): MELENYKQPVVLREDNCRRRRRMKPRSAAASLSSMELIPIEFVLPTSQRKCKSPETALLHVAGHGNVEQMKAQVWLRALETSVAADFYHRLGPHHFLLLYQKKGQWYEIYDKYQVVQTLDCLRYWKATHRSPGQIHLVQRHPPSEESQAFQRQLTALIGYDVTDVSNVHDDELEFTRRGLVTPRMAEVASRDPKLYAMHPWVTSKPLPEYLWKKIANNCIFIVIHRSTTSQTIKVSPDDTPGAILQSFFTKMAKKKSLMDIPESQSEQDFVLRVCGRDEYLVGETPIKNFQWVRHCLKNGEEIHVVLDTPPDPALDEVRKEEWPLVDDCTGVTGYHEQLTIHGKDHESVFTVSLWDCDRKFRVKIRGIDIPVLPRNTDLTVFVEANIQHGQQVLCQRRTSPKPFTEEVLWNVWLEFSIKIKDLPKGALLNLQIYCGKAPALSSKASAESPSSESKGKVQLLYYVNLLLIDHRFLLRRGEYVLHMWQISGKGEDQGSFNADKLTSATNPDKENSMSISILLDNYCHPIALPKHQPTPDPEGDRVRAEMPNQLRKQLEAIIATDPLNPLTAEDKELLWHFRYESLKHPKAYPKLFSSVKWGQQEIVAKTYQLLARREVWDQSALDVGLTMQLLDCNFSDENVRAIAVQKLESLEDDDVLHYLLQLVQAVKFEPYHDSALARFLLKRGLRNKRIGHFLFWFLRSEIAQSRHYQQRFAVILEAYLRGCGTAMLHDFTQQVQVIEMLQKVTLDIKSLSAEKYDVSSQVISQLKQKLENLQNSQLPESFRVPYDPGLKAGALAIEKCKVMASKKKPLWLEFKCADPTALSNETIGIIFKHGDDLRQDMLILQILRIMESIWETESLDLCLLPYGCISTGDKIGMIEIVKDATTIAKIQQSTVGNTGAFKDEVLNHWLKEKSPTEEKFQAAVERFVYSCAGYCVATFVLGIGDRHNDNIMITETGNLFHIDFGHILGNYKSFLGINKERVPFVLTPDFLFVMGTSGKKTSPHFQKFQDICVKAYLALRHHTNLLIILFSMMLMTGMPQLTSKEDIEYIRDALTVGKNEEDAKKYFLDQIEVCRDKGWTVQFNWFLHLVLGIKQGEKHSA

COc1cccc2c1nc(C(F)F)n2-c1nc(N2CCOCC2)nc(N2CCN(C(=S)SCC(=O)N3CCN(S(C)(=O)=O)CC3)CC2)n1
IC50 [1]: 42 nM | remaining at 1 h [2]: 68.2% | remaining at 1 h [3]: 11.2% | half-life [4]: 21.5 min | Activity [5]: Non-Toxic | Activity [6]: Non-Toxic | IC50 [7]: > 50 nM | microsomal CLint [8]: 64 µL/min/mg | inhibition in vivo at 40 mg/kg/day (U-87 MG [9]): 42% | IC50 [10]: > 50 nM | Activity [11]: Non-Toxic | IC50 [12]: 1.2 nM | IC50 (HCT-116): 830 nM | IC50 (U-87 MG [13]): 1250 nM | CLint scaled [14]: 116 mL/min/kg

COc1cccc2c1nc(C(F)F)n2-c1nc(N2CCOCC2)nc(N2CCN(C(=S)SCC(=O)N3CCN(C4CCCC4)CC3)CC2)n1
IC50 [12]: 2.5 nM

COc1cccc2c1nc(C(F)F)n2-c1nc(N2CCOCC2)nc(N2CCN(C(=S)SCCN3CCCC3)CC2)n1
IC50 [12]: 20 nM

COc1cccc2c1nc(C(F)F)n2-c1nc(N2CCOCC2)cc(N2CCN(C(=S)SCCN3CCOCC3)CC2)n1
IC50 [12]: 81 nM

COc1cccc2c1nc(C(F)F)n2-c1nc(N2CCOCC2)nc(N2CCN(C(=S)SCC(=O)NC3CCC3)CC2)n1
IC50 [12]: 1.6 nM

COCCSC(=S)N1CCN(c2nc(N3CCOCC3)nc(-n3c(C(F)F)nc4c(OC)cccc43)n2)CC1
IC50 [12]: 21 nM

COc1cccc2c1nc(C(F)F)n2-c1nc(N2CCOCC2)nc(N2CCN(C(=S)SCC(=O)NC3CC3)CC2)n1
IC50 [12]: 1.4 nM

COc1cccc2c1nc(C(F)F)n2-c1nc(N2CCOCC2)nc(N2CCN(C(=S)SCC(=O)N(C)C)CC2)n1
IC50 [12]: 0.8 nM | IC50 (HCT-116): 2780 nM | IC50 (U-87 MG [13]): 1100 nM

COCCSC(=S)N1CCN(c2cc(N3CCOCC3)nc(-n3c(C(F)F)nc4c(OC)cccc43)n2)CC1
IC50 [12]: 17 nM

COc1cccc2c1nc(C(F)F)n2-c1nc(N2CCOCC2)nc(N2CCN(C(=S)SCC(=O)N3CCN(C)CC3)CC2)n1
IC50 [12]: 1.4 nM | IC50 (HCT-116): 980 nM | IC50 (U-87 MG [13]): 1670 nM

COc1cccc2c1nc(C(F)F)n2-c1nc(N2CCOCC2)nc(N2CCN(C(=S)SCCN3CCOCC3)CC2)n1
IC50 [12]: 29 nM

CCN(CC)CCSC(=S)N1CCN(c2nc(N3CCOCC3)nc(-n3c(C(F)F)nc4c(OC)cccc43)n2)CC1
IC50 [12]: 38 nM

FC(F)c1nc2ccccc2n1-c1nc(N2CCOCC2)nc(N2CCOCC2)n1 [ZSTK-474]
remaining at 1 h [2]: 100% | remaining at 1 h [3]: 19.6% | half-life [4]: 25.7 min | Activity [5]: Non-Toxic | Activity [6]: Non-Toxic | microsomal CLint [8]: 54 µL/min/mg | inhibition in vivo at 40 mg/kg/day (U-87 MG [9]): 72% | Activity [11]: Non-Toxic | IC50 (HCT-116): 710 nM | IC50 (U-87 MG [13]): 130 nM | CLint scaled [14]: 97 mL/min/kg

COc1cccc2c1nc(C(F)F)n2-c1nc(N2CCOCC2)nc(N2CCN(C(=S)SCC(=O)NC3CCCCC3)CC2)n1
IC50 [12]: 5.1 nM

COc1cccc2c1nc(C(F)F)n2-c1nc(N2CCOCC2)cc(N2CCN(C(=S)SCCN3CCN(C)CC3)CC2)n1
IC50 [12]: 120 nM

CCN(CC)C(=O)CSC(=S)N1CCN(c2cc(N3CCOCC3)nc(-n3c(C(F)F)nc4c(OC)cccc43)n2)CC1
IC50 [12]: 1.3 nM

COc1cccc2c1nc(C(F)F)n2-c1nc(N2CCOCC2)nc(N2CCN(C(=S)SCCN(C)C)CC2)n1
IC50 [12]: 63 nM

COc1cccc2c1nc(C(F)F)n2-c1nc(N2CCOCC2)cc(N2CCN(C(=S)SCC(N)=O)CC2)n1
IC50 [12]: 2.5 nM

COc1cccc2c1nc(C(F)F)n2-c1nc(N2CCOCC2)cc(N2CCN(C(=S)SCCN(C)C)CC2)n1
IC50 [12]: 34 nM

COc1cccc2c1nc(C(F)F)n2-c1nc(N2CCOCC2)nc(N2CCN(C(=S)SCC(=O)N3CCCC3)CC2)n1
IC50 [12]: 0.9 nM

COc1cccc2c1nc(C(F)F)n2-c1nc(N2CCOCC2)nc(N2CCN(C(=S)SCC(=O)N3CCOCC3)CC2)n1
IC50 [12]: 0.7 nM | IC50 (HCT-116): 1110 nM | IC50 (U-87 MG [13]): 600 nM

COc1cccc2c1nc(C(F)F)n2-c1nc(N2CCOCC2)cc(N2CCN(C(=S)SCC(=O)NC3CCCC3)CC2)n1
IC50 [12]: 34 nM

COc1cccc2c1nc(C(F)F)n2-c1nc(N2CCOCC2)cc(N2CCN(C(=S)SCC(=O)N3CCOCC3)CC2)n1
IC50 [1]: 35 nM | IC50 [7]: > 50 nM | IC50 [10]: > 50 nM | IC50 [12]: 1.2 nM | IC50 (HCT-116): 1530 nM | IC50 (U-87 MG [13]): 1220 nM

COc1cccc2c1nc(C(F)F)n2-c1nc(N2CCOCC2)cc(N2CCN(C(=S)SCC(=O)NC3CC3)CC2)n1
IC50 [12]: 2.7 nM

COc1cccc2c1nc(C(F)F)n2-c1nc(N2CCOCC2)nc(N2CCN(C(=S)SCCN3CCN(C)CC3)CC2)n1
IC50 [12]: 9.1 nM

COc1cccc2c1nc(C(F)F)n2-c1nc(N2CCOCC2)cc(N2CCN(C(=S)SCC(=O)N(C)C)CC2)n1
IC50 [1]: 33 nM | IC50 [7]: > 50 nM | IC50 [10]: > 50 nM | IC50 [12]: 1.8 nM | IC50 (HCT-116): 2200 nM | IC50 (U-87 MG [13]): 2040 nM

COc1cccc2c1nc(C(F)F)n2-c1nc(N2CCOCC2)nc(N2CCN(C(=S)SCC(N)=O)CC2)n1
IC50 [12]: 1.6 nM

COc1cccc2c1nc(C(F)F)n2-c1nc(N2CCOCC2)cc(N2CCN(C(=S)SCC(=O)NC3CCCCC3)CC2)n1
IC50 [12]: 12 nM

COc1cccc2c1nc(C(F)F)n2-c1nc(N2CCOCC2)cc(N2CCN(C(=S)SCC(=O)N3CCCC3)CC2)n1
IC50 [12]: 1.4 nM | IC50 (HCT-116): 1230 nM | IC50 (U-87 MG [13]): 1990 nM

CCN(CC)C(=O)CSC(=S)N1CCN(c2nc(N3CCOCC3)nc(-n3c(C(F)F)nc4c(OC)cccc43)n2)CC1
IC50 [12]: 1.1 nM

COc1cccc2c1nc(C(F)F)n2-c1nc(N2CCOCC2)cc(N2CCN(C(=S)SCC(=O)NC3CCC3)CC2)n1
IC50 [12]: 3.3 nM

COc1cccc2c1nc(C(F)F)n2-c1nc(N2CCOCC2)nc(N2CCN(C(=S)SCC(=O)NC3CCCC3)CC2)n1
IC50 [12]: 2.8 nM

COc1cccc2c1nc(C(F)F)n2-c1nc(N2CCOCC2)nc(N2CCN(C(=S)SCCN3CCCCC3)CC2)n1
IC50 [12]: 42 nM
